According to ChEMBL document CHEMBL1150387, “Development and experimental validation of a docking strategy for the generation of kinase-targeted libraries” (J Med Chem, 2008):

What was measured:
[1] = target: Ribosomal protein S6 kinase beta-1 (Homo sapiens) (UniProt P23443); assay: Inhibition of p70S6K at 10 uM by HTRF assay relative to control
How it was run: (§1)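 HTRF kinase assay, one panel of kinases. Inhibitor stock 50 µM in 100% DMSO; tested at 10 µM. ATP and substrate at final levels near Km. Final buffer: 50 mM Hepes/NaOH pH 7.4, 40 µM Na3VO4, 0.005% Tween-20, 1 mM DTT, MnCl2 or MgCl2 at kinase-dependent levels. Started by adding ATP/substrate. Reaction run at room temperature, time varied by kinase. Detection mix in 50 mM Hepes pH 7.4, 0.1% BSA, 150 mM KF, incubated ≥1 h at room temperature. Activity expressed as % of uninhibited control; n=2.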

[2] = target: Protein-tyrosine kinase 6 (Homo sapiens) (UniProt Q13882); assay: Inhibition of Brk at 10 uM by HTRF assay relative to control; how it was run: as §1
Protein-tyrosine kinase 6 (Homo sapiens), sequence (Q13882 whole entry, looked up): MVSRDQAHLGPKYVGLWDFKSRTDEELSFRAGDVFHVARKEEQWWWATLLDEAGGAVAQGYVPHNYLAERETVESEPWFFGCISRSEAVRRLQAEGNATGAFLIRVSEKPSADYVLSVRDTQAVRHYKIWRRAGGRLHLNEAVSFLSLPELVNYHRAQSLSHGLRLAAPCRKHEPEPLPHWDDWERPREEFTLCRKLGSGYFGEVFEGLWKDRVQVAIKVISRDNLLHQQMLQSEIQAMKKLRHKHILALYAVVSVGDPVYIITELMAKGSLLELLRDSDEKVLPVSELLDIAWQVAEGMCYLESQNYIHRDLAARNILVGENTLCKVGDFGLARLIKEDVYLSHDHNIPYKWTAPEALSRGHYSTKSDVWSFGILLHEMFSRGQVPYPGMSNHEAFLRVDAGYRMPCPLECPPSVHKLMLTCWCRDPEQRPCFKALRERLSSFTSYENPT

[3] = target: Mitogen-activated protein kinase 1 (Homo sapiens) (UniProt P28482); assay: Inhibition of ERK2 at 10 uM by HTRF assay relative to control; how it was run: as §1
Mitogen-activated protein kinase 1 (Homo sapiens), sequence (P28482 whole entry): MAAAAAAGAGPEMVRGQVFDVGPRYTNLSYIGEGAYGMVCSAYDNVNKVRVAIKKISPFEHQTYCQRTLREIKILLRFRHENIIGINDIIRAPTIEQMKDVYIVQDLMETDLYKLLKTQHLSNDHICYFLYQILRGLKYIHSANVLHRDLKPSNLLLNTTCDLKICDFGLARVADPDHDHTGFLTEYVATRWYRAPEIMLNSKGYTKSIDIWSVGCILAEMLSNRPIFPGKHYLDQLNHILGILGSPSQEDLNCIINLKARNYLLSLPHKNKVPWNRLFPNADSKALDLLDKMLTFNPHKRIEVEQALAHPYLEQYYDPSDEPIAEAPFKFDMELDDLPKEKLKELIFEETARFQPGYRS

[4] = target: Tyrosine-protein kinase Lyn (Homo sapiens) (UniProt P07948); assay: Inhibition of Lyn at 10 uM by HTRF assay relative to control; how it was run: as §1
Tyrosine-protein kinase Lyn (Homo sapiens), sequence (P07948 2-512 limits assumed): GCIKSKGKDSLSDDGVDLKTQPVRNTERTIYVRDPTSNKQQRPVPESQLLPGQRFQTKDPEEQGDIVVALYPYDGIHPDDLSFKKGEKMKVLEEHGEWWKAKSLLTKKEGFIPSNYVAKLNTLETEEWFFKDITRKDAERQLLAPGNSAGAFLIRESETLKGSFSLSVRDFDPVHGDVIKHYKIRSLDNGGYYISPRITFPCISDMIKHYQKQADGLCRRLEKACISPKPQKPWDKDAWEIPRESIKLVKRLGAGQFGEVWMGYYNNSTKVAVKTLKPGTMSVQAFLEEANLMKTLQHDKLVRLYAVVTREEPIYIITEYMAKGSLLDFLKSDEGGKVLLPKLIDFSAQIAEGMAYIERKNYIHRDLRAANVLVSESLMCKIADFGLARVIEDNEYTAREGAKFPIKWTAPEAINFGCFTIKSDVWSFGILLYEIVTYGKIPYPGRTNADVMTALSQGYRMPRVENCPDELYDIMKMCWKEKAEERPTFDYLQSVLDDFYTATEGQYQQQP

[5] = target: T1, Serine/threonine-protein kinase Chk1 (Homo sapiens) (UniProt O14757); assay: Inhibition of CHK1 at 10 uM by HTRF assay relative to control; how it was run: as §1
T1 sequence (whole entry): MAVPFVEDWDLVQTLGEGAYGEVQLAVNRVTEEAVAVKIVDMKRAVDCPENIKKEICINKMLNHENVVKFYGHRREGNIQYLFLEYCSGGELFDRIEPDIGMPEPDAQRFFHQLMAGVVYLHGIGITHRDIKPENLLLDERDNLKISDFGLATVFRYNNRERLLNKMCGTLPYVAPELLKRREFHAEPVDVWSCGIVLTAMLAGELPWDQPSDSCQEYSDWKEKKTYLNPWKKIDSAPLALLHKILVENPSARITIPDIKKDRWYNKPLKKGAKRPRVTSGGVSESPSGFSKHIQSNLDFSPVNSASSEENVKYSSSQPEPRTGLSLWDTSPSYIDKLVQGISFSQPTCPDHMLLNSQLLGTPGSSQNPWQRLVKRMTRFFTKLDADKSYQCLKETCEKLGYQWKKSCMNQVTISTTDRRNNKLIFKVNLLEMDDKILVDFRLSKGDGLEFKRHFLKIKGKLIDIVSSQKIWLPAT

[6] = target: Cyclin-dependent kinase 1 (Homo sapiens) (UniProt P06493); assay: Inhibition of CDK1 at 10 uM by HTRF assay relative to control; how it was run: as §1
Cyclin-dependent kinase 1 (Homo sapiens), sequence (P06493 whole entry, looked up): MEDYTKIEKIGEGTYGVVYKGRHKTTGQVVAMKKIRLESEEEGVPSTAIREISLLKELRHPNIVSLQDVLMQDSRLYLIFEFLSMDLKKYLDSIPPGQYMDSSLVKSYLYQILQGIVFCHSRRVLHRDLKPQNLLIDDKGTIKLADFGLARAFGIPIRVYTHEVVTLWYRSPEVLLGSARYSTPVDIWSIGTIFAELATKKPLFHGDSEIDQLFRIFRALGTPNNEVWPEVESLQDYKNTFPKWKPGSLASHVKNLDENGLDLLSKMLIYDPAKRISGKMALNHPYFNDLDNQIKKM

[7] = target: Fibroblast growth factor receptor 1 (Homo sapiens) (UniProt P11362); assay: Inhibition of FGFR1 at 10 uM by HTRF assay relative to control; how it was run: as §1
Fibroblast growth factor receptor 1 (Homo sapiens), sequence (P11362 22-822 limits assumed): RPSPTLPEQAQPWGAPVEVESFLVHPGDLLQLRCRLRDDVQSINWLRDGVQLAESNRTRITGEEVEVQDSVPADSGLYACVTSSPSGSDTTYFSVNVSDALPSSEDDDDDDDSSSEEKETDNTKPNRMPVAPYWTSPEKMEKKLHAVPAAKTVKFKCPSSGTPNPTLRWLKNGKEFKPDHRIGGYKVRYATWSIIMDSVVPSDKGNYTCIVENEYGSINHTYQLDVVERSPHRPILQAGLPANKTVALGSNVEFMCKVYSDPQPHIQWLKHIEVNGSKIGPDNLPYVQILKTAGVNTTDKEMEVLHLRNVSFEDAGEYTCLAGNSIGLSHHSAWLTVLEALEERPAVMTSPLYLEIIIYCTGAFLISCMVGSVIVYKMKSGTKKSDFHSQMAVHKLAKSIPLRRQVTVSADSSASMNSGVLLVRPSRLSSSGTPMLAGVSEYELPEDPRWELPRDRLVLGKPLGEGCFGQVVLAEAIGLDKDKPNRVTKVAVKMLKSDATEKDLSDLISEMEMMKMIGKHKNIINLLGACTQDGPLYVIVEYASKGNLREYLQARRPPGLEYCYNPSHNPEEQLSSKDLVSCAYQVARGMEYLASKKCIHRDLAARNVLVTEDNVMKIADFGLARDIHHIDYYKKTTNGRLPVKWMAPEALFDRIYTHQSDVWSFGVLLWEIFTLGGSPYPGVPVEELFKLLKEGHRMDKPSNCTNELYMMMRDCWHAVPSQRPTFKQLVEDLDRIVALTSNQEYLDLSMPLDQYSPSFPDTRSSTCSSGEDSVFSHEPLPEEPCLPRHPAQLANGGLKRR

[8] = target: Cyclin-dependent kinase 2 (Homo sapiens) (UniProt P24941); assay: Inhibition of CDK2 at 10 uM by HTRF assay relative to control; how it was run: as §1
[9] = target: High affinity nerve growth factor receptor (Homo sapiens) (UniProt P04629); assay: Inhibition of TrkA at 10 uM by HTRF assay relative to control; how it was run: as §1
High affinity nerve growth factor receptor (Homo sapiens), sequence (P04629 33-796 limits assumed): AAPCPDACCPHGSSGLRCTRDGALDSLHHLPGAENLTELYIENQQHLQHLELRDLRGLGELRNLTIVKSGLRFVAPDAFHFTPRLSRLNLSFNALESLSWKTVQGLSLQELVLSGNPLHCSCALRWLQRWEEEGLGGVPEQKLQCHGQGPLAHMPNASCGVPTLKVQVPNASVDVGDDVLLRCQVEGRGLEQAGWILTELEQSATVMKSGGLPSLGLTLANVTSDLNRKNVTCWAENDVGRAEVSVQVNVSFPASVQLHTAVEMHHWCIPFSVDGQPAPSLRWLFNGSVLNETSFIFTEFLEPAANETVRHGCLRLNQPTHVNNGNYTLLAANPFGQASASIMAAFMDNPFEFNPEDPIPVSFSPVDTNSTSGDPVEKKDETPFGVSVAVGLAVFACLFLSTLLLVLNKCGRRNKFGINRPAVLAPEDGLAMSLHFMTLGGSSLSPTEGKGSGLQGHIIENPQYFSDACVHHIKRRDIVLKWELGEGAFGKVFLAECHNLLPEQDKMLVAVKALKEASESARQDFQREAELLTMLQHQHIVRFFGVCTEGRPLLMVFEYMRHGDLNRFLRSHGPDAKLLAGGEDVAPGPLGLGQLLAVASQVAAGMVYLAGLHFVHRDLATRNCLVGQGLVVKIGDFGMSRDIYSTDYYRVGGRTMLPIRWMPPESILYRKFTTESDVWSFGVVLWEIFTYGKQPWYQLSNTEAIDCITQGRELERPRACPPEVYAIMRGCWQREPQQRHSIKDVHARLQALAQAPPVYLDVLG

[10] = Inhibition of PKA at 10 uM by HTRF assay relative to control; how it was run: as §1
[11] = target: T2, Tyrosine-protein kinase JAK3 (Homo sapiens) (UniProt P52333); assay: Inhibition of JAK3 at 10 uM by HTRF assay relative to control; how it was run: as §1
T2 sequence (whole entry): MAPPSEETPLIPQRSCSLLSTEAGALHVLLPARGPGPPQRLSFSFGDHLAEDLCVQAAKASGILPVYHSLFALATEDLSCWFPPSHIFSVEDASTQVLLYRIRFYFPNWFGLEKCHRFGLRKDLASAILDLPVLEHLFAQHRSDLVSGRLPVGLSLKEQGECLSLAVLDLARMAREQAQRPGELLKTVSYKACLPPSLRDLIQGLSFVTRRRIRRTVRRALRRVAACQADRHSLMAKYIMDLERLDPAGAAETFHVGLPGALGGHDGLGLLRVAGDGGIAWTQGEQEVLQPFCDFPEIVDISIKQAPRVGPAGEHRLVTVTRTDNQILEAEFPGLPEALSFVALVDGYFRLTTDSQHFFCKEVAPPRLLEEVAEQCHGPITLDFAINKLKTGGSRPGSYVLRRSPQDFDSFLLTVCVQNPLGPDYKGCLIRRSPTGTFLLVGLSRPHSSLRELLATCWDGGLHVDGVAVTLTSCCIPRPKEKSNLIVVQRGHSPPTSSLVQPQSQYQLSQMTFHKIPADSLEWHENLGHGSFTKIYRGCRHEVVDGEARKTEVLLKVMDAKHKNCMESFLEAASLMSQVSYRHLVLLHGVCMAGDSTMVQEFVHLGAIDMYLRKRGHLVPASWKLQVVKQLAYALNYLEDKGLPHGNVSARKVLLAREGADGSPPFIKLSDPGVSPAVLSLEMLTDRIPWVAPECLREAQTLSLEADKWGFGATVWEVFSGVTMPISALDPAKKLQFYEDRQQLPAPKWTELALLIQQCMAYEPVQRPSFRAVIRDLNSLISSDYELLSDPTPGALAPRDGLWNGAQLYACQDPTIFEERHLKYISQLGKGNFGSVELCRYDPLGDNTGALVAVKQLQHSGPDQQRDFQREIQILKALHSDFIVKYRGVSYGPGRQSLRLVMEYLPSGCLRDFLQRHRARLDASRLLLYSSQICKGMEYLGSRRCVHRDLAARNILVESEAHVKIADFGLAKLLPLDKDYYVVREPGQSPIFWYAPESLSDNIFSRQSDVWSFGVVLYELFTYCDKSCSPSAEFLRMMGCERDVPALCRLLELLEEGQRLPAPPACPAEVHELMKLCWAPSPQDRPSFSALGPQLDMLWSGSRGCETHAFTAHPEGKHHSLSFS

[12] = target: MAP kinase-activated protein kinase 2 (Homo sapiens) (UniProt P49137); assay: Inhibition of MAPKAPK2 at 10 uM by HTRF assay relative to control; how it was run: as §1
MAP kinase-activated protein kinase 2 (Homo sapiens), sequence (P49137 whole entry, looked up): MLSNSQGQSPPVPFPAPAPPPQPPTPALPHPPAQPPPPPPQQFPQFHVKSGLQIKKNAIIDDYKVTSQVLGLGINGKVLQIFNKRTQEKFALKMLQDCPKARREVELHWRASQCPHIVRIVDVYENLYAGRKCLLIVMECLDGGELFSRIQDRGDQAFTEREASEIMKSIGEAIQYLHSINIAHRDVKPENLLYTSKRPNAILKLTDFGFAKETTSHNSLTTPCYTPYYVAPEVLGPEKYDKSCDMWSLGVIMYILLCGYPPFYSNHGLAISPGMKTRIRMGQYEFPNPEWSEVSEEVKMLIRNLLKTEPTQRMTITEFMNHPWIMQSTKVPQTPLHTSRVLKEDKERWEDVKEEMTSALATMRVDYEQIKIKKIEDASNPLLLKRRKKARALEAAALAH

Ribosomal protein S6 kinase beta-1 (Homo sapiens), sequence (P23443 whole entry, looked up): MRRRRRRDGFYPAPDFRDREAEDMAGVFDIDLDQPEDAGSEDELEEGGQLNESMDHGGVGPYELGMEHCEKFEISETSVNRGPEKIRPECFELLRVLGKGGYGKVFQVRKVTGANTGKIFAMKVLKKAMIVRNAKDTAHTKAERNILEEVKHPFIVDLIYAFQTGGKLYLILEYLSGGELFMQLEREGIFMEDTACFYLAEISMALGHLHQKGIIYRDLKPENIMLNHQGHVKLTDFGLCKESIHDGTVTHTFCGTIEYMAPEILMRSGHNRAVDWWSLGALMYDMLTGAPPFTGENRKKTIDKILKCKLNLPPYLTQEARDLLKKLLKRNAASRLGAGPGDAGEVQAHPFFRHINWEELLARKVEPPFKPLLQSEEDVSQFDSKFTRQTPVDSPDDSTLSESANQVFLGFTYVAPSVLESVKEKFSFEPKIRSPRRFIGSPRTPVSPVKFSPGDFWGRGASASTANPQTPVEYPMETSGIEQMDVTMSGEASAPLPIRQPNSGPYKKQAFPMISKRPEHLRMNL

| SMILES | inhibition [1] [%] | inhibition [2] [%] | inhibition [3] [%] | inhibition [4] [%] | inhibition [5] [%] | inhibition [6] [%] | inhibition [7] [%] | inhibition [8] [%] | inhibition [9] [%] | inhibition [10] [%] | inhibition [11] [%] | inhibition [12] [%] |
| --- | --- | --- | --- | --- | --- | --- | --- | --- | --- | --- | --- | --- |
| Cc1cccc(Nc2nccc(Nc3cccc(C(=O)N(C)CCc4ccccn4)c3)n2)c1 | 9 | 36 | 0 | 47 | 5 | 1 | 82 | 28 | 60 | 0 | 50 | 0 |
| CN(C)c1ccc(C(=O)N2CCN(c3ncnc4c3CN(Cc3ccccc3)CC4)CC2)c2ccccc12 | 3 | 0 | 8 | 0 | 4 | 0 | 19 | 5 | 7 | 0 | 7 | 3 |
| Nc1nc(Nc2ccc3ncsc3c2)cc(N2CCC[C@H]2C(=O)NCCc2cccc(I)c2)n1 | 10 | 0 | 0 | 13 | 3 | 0 | 13 | 5 | 5 | 1 | 16 | 3 |
| O=C(NCCc1ccc(O)cc1)c1cccc(Nc2nccc(Nc3ccc4ncsc4c3)n2)c1 | 0 | 18 | 0 | 27 | 0 | 0 | 52 | 8 | 27 | 0 | 11 | 2 |
| CN(CCc1ccccn1)C(=O)[C@@H]1CCCN1c1nccc(Nc2ccccc2)n1 | 12 | 0 | 3 | 0 | 1 | 0 | 0 | 5 | 8 | 0 | 0 | 0 |
| O=C(NC1Cc2ccccc2C1)c1cccc(Nc2ccnc(N3CCN(c4ccccc4)CC3)n2)c1 | 9 | 0 | 0 | 4 | 2 | 0 | 2 | 2 | 5 | 0 | 0 | 4 |
| Cc1cccc(N(C)c2cc(Nc3cccc(C(=O)N4CCCC5CCCCC54)c3)ncn2)c1 (stereo not given) | 12 | 32 | 0 | 9 | 2 | 0 | 0 | 4 | 12 | 0 | 0 | 0 |
| COC[C@@H]1CCCN1C(=O)[C@@H]1CCCN1c1cc(Nc2cccc(OC)c2)nc(N)n1 | 9 | 17 | 0 | 13 | 1 | 5 | 0 | 7 | 9 | 0 | 0 | 2 |
| COC[C@@H]1CCCN1C(=O)C1CCCN1c1cc(Nc2cccc(Br)c2)ncn1 (stereo not given in full) | 3 | 3 | 0 | 0 | 2 | 0 | 0 | 4 | 8 | 8 | 8 | 0 |
| COC(=O)C(CO)NC(=O)[C@@H]1CCCN1c1nccc(Oc2cccc(C)c2)n1 (stereo not given in full) | 5 | 13 | 1 | 6 | 1 | 0 | 0 | 6 | 4 | 0 | 0 | 1 |
| Nc1nc(Nc2ccccc2)cc(N2CCC(C(=O)NCCc3ccccn3)CC2)n1 | 5 | 10 | 1 | 1 | 0 | 0 | 0 | 17 | 5 | 6 | 0 | 0 |
| Cc1cccc(N(C)c2cc(Nc3cccc(C(=O)NCCCn4ccnc4)c3)ncn2)c1 | 8 | 12 | 4 | 27 | 0 | 0 | 5 | 12 | 7 | 0 | 3 | 0 |
| O=C(NCc1ccncc1)c1cccc(Nc2cc(Nc3cccc(Br)c3)ncn2)c1 | 16 | 10 | 0 | 29 | 4 | 1 | 0 | 15 | 8 | 0 | 0 | 0 |
| Cc1ccc(CN2CCN(c3nccc(C(C#N)c4ccccn4)n3)CC2)cc1 (stereo not given) | 11 | 0 | 0 | 3 | 8 | 0 | 5 | 7 | 5 | 0 | 10 | 0 |
| Cc1cccc(CN2CCN(c3cc(N(C)c4cccc(C)c4)ncn3)CC2)c1 | 10 | 7 | 8 | 3 | 0 | 0 | 5 | 0 | 4 | 0 | 6 | 0 |
| CN(C)CC(C)(C)CNC(=O)[C@@H]1CCCN1c1nccc(Nc2ccccc2)n1 | 13 | 4 | 0 | 13 | 6 | 0 | 4 | 9 | 6 | 0 | 0 | 4 |
| Cc1cccc(Nc2ncnc3c2CN(C(=O)c2ccc(N(C)C)c4ccccc24)CC3)c1 | 0 | 10 | 0 | 9 | 3 | 0 | 0 | 24 | 8 | 0 | 0 | 0 |
| Cc1cccc(N(C)c2cc(Nc3cccc(C(=O)N(C)CCc4ccccn4)c3)ncn2)c1 | 9 | 11 | 6 | 14 | 6 | 0 | 30 | 21 | 10 | 0 | 7 | 0 |
| Nc1nc(Nc2ccc(C(=O)NCCc3ccncc3)cc2)cc(N2CCOCC2)n1 | 11 | 0 | 0 | 1 | 2 | 0 | 0 | 2 | 7 | 3 | 0 | 1 |
| COc1ccc(NC(=O)Cc2ccc(Nc3cc(N(C)c4cccc(C)c4)ncn3)cc2)cn1 | 6 | 4 | 4 | 18 | 4 | 0 | 16 | 6 | 10 | 0 | 4 | 0 |
